Hits are enriched below; roughly 0.79% of the tested compounds scored in any of these assays.
PKA-R2B act: activators of PKA-R2B holoenzyme, primary screen, biochemical, fluorescence polarization, Cy5-IP20, human | PKA-R2B holoenzyme dissociation; R2B truncated from residue 108, S112A mutant; 0% DMSO only, 100% 113 µM cGMP | activation, % at 11.4 µM | 340,000 tested, 0.079% active | AID 504700, 2011;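 active = activation above a cutoff set at the mean over all compounds plus 3 SD, cut at about 18% in these data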;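 also: higher means more holoenzyme dissociation and a rise in polarization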
Target sequence (P31323 whole entry, looked up, other chains not shown, the tested form may be a part): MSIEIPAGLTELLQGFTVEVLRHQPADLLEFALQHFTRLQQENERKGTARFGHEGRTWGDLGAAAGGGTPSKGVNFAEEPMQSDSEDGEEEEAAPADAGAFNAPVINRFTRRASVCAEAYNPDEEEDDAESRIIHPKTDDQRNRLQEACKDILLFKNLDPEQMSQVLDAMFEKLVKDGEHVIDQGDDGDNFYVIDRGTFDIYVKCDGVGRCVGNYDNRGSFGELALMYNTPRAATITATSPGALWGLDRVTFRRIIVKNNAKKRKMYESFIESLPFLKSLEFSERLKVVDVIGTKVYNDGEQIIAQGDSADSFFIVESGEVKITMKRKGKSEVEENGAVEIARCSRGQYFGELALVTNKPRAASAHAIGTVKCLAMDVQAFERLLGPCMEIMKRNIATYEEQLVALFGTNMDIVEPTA
UCH37 DUB inh: inhibitors of human UCH37 deubiquitinase, primary screen, biochemical, Ub-AMC cleavage, fluorescence; inhibition, % (test concentration not listed); AID 588478, 2011; 330,000 tested, 0.33% active; purified proteasome/UCH37;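 active = mean inhibition over replicate wells above about 20%, limit read from the data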
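Reagent: Ub-AMC substrate; assay system: Proteasome-associated human UCH37 deubiquitinase; controls: no-proteasome and no-compound wells; read-out: % inhibition of Ub-AMC cleavage fluorescence; timing: 30 min preincubation with enzyme, 25 min cleavage at room temperature; signal: AMC fluorescence from Ub-AMC cleavage, excitation 355 nm, emission 460 nm; buffer or medium: Tris-HCl pH 7.4 plus ovalbumin, ATP-MgCl2, DTT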
PKA-R1A act: activators of PKA-R1A holoenzyme, primary screen, biochemical, fluorescence polarization, Cy5-IP20, bovine R1A, mouse PKAc; cAMP-dependent protein kinase type I-alpha regulatory subunit (Bos taurus) + …; PKA-R1A dissociation; scaled: DMSO 0%, 113 µM cGMP 100%; activation, % at 11.4 µM; 340,000 tested, 0.083% active;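 active = percent activation above the mean of all tested compounds plus 3 SD, cut at about 19% in these data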;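 also: higher means more PKAc released from R1A so a rise in polarization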
Rin1 Abl inh: inhibitors of Rin1-Abl protein binding, primary screen, biochemical, TR-FRET | Tyrosine-protein kinase ABL1 (Homo sapiens) + Ras and Rab interactor 1 (Homo sapiens), … | inhibition, % at 7.35 µM | 360,000 tested, 0.4% active; in the data active = inhibition above about 5%, passing the limit was not always enough
R2B FP artifact: fluorescence polarization artefacts, biochemical, artefact control for PKA-R2B activator project | activation, % at 11.4 µM | FP artifact counterscreen | shares compounds with PKA-R2B act | 270 tested, 6% active | AID 504796, 2011; in the data active = activation above about 20%;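 also: Cy5 labelled IP20 peptide probe with compound but no PKA protein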
PKA-R2B confirm: activators of PKA-R2B holoenzyme, confirmation, biochemical, fluorescence polarization, human | shares compounds with PKA-R2B act | activation, % at 11.4 µM | 270 tested, 9% active | AID 504797, 2011 | PKA-R2B complex, activation; in the data active = activation above about 19%
Target sequence (P31323 whole entry, looked up): as the sequence (P31323 whole entry, looked up, other chains not shown, the tested form may be a part) above
R1A FP artifact: FP signal interference without PKA proteins, confirmation, artefact control for PKA-R1A activator project, biochemical, fluorescence polarization, triplicate | AID 504799, 2011 | Cy5-IP20 peptide alone, fluorescence polarization artifact counterscreen | shares compounds with PKA-R1A act | activation, % at 11.4 µM | 280 tested, 7% active;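 active = mean activation over triplicate runs exceeds the adjusted cutoff derived for the parent primary screen, cut at about 19% in these data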;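 also: no PKA protein present so any polarization rise reflects compound interference; higher means stronger polarization artifact and likely false positive in parent screen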
PKA-R1A act conf: activators of PKA-R1A holoenzyme, confirmation, biochemical, fluorescence polarization, Cy5-IP20, triplicate; PKA-R1A holoenzyme dissociation; shares compounds with PKA-R1A act; 280 tested, 9% active; activation, % at 11.4 µM;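 active = mean activation over replicate wells exceeds the adjusted hit threshold taken from the earlier primary screen, cut at about 20% in these data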
Large screens that a line does not name were inactive (follow-up assays come after a bar, where shown).

COc1cc(NC(=O)c2cc(-c3ccccc3)on2)cc(OC)c1OC	none
Cc1nc2scc(C)n2c(=O)c1S(=O)(=O)Nc1ccc(F)cc1	PKA-R2B act 21.7 | R2B FP artifact inactive | PKA-R2B confirm inactive
O=C1CCC/C1=C/Nc1cccc(F)c1	PKA-R2B act 19.0 | R2B FP artifact inactive | PKA-R2B confirm inactive
Cc1ccc(-n2cc(CN3CCN(Cc4nccn4C)CC3)c(-c3cccc(C)c3)n2)cc1	none
CCOc1ccc(S(=O)(=O)N2CCCCC2)c(C)c1C	none
CC1=C/C(=C(\c2cc(C)c(O)c(Br)c2)c2ccccc2S(=O)(=O)O)C=C(Br)C1=O	PKA-R2B act 40.2, PKA-R1A act 34.3 (no result: UCH37 DUB inh) | R2B FP artifact 58.7 | PKA-R2B confirm 55.4 | R1A FP artifact 58.7 | PKA-R1A act conf 55.1
Cc1[nH]nc(SCC(=O)Nc2cccc(O)c2)c1[N+](=O)[O-]	PKA-R2B act 19.1 | R2B FP artifact inactive | PKA-R2B confirm inactive
C=C1CSc2nc(=O)c3c4c(sc3n21)CCCC4	none
C=CCn1c(SCN2C(=O)c3ccccc3C2=O)nc2ccc(Cl)cc2c1=O	PKA-R2B act 18.7 | R2B FP artifact inactive | PKA-R2B confirm inactive
Cc1cc(C)c(C(=O)O)c(CC(C)(C)C(=O)O)c1	none
CCOc1ccc(-c2nc(CSCC(=O)NCc3ccco3)c(C)o2)cc1	none
CCOc1ccc2c(c1)OC(c1ccccc1)(C(F)(F)F)NC2=O (stereo not given)	none
Cc1cc(=O)n2[nH]c(NCc3ccccc3F)nc2n1	PKA-R2B act 35.9, PKA-R1A act 30.4 | R2B FP artifact 33.9 | PKA-R2B confirm 31.5 | R1A FP artifact 33.9 | PKA-R1A act conf 34.6
Cc1ccccc1NC(=O)CSc1ccncc1	none
COc1ccccc1C(=O)NC(CCSC)C(=O)NCc1ccncc1 (stereo not given)	PKA-R2B act 21.1 | R2B FP artifact inactive | PKA-R2B confirm inactive
Cc1ccsc1C1C2=C(CC(C)(C)CC2=O)Nc2ncnn21 (stereo not given)	none
CN1CCN(C(=O)/C(=C/c2ccc(N(C)C)cc2)NC(=O)c2ccccc2)CC1	PKA-R2B act 20.3 | R2B FP artifact inactive | PKA-R2B confirm inactive
O=C(Nc1ccn(CCCNCC2CCCCC2)c(=O)n1)OCc1ccccc1	none (no result: UCH37 DUB inh)
Cn1c(=O)c(S(=O)(=O)C(C)(C)C)c(O)c2ccccc21	none
O=C(COC(=O)Cc1c[nH]c2ccccc12)Nc1ccc(Cl)cc1	none (no result: UCH37 DUB inh)
COC(=O)NN=Cc1cc(C)n(-c2ccc(F)cc2)c1C	none (no result: PKA-R2B act, PKA-R1A act, Rin1 Abl inh)
O=[N+]([O-])c1ccc(OCCOc2ccccc2/C=N/n2cnnc2)cc1	none (no result: UCH37 DUB inh)
CCCC(=O)Nc1ncnc2c1ncn2[C@@H]1O[C@@H]2COP(=O)(O)O[C@H]2[C@H]1OC(=O)CCC	PKA-R2B act 32.9, PKA-R1A act 40.7 | R2B FP artifact inactive | PKA-R2B confirm 33.8 | R1A FP artifact inactive | PKA-R1A act conf 37.2
CCN(CC)c1ccc(NC(=O)Cn2c(C(C)NC(=O)c3ccccc3)nc3ccccc32)cc1 (stereo not given)	PKA-R2B act 18.6 | R2B FP artifact inactive | PKA-R2B confirm inactive
O=C(COc1cccc(-n2cnnn2)c1)Nc1ccc([N+](=O)[O-])cc1	PKA-R2B act 20.2 | R2B FP artifact inactive | PKA-R2B confirm inactive
Cc1ccc2nc(SCC(=O)O)nc(C)c2c1	PKA-R2B act 20.2 | R2B FP artifact inactive | PKA-R2B confirm inactive
COc1ccc(/C=N/NC2=NS(=O)(=O)c3ccccc32)cc1	PKA-R2B act 22.6 (no result: UCH37 DUB inh) | R2B FP artifact inactive | PKA-R2B confirm inactive
O=C(OCc1ccc(F)cc1)c1cc(=O)c2ccccc2o1	PKA-R2B act 20.6 | R2B FP artifact inactive | PKA-R2B confirm inactive
COc1ccc(S(=O)(=O)Nc2ccccc2C(=O)NN2CCOCC2)cc1OC	none
Brc1ccc2cccnc2c1	PKA-R2B act 23.0 | R2B FP artifact inactive | PKA-R2B confirm inactive
CCN(CC)c1ccc(-n2c(C)c(C(C)=O)c(C(C)=O)c2C)cc1	PKA-R2B act 18.6 | R2B FP artifact inactive | PKA-R2B confirm inactive
COc1cc(/C=C2\C(=O)NN(c3ccc(C)cc3)C2=O)cc([N+](=O)[O-])c1O	none
O=C(N/N=C/c1cc(O)ccc1[N+](=O)[O-])c1ccc2c(c1)OCCO2	PKA-R2B act 19.5 (no result: UCH37 DUB inh) | R2B FP artifact inactive | PKA-R2B confirm inactive
CC(C)OC(=O)CSc1nnc(-c2ccc(C(C)(C)C)cc2)n1N	PKA-R2B act 19.1 | R2B FP artifact inactive | PKA-R2B confirm inactive
COc1cc(C(=O)NC2CCN(CC(=O)NC3CCCCC3C)CC2)cc(OC)c1OC (stereo not given)	PKA-R2B act 18.4 | R2B FP artifact inactive | PKA-R2B confirm inactive
COc1ccc(NC(=S)NNc2ccc(S(=O)(=O)Nc3ccccc3C(=O)O)cc2[N+](=O)[O-])cc1	PKA-R2B act 83.2, PKA-R1A act 63.6 | R2B FP artifact 50.4 | PKA-R2B confirm 45.7 | R1A FP artifact 50.4 | PKA-R1A act conf 51.6
Cc1ccc(C(=O)Cn2nnc(-c3cccs3)n2)cc1	none
OC[C@@H]1CN(Cc2ccc(-c3ccccc3)cc2)C[C@H](n2cnc3c(Nc4ccccc4)ncnc32)O1	none (no result: PKA-R2B act, UCH37 DUB inh, PKA-R1A act)
C=C1CSc2nc(=O)c3c4c(sc3n21)CCC4	PKA-R2B act 19.8 | R2B FP artifact inactive | PKA-R2B confirm inactive
C[C@H](NC(=O)c1nc[nH]c1C(=O)NC1CCN(C(=O)OC(C)(C)C)CC1)C(=O)OC(C)(C)C	none (no result: UCH37 DUB inh)
NC(Cc1ccc(Cl)cc1)c1csc(NC(=O)NCCc2ccccc2)n1 (stereo not given)	none (no result: PKA-R2B act, UCH37 DUB inh, PKA-R1A act)
Cc1ccccc1-c1nnc(SCC(=O)NC2CCS(=O)(=O)C2)n1C (stereo not given)	PKA-R2B act 19.0 | R2B FP artifact inactive | PKA-R2B confirm inactive
O=S1(=O)N=C(N/N=C/c2ccc(Br)o2)c2ccccc21	none (no result: UCH37 DUB inh)
CC(=O)c1cccc(CN2CCN(CC=C(C)C)C(CCO)C2)c1 (stereo not given)	none
COc1cccc(NC(=O)CN2C(=O)CSc3ccc(S(=O)(=O)N4CCOCC4)cc32)c1	none
